The test system of data set [1] is Staphylococcus aureus. In words: Antibacterial activity against linezolid-resistant Staphylococcus aureus after 16 hrs by NCCLS agar dilution method. Type of data set: functional. The method, boiled down:
(§1)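 Agar dilution MIC. Stocks were 320 μg/mL in 50% aqueous DMSO, 2-fold serially diluted in sterile water, then diluted 10-fold into Mueller–Hinton agar to give 16–0.03125 μg/mL final. Organisms were grown in MH broth at 35 °C for 8 h and adjusted to 0.5 McFarland. They were spotted onto drug-containing plates with a multipoint inoculator and incubated at 35 °C for 16 h. Linezolid was the positive control.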
(In agar dilution the substance is mixed into plates at graded concentrations.)

For data set [2], the system named is Enterococcus faecalis. In words: Antibacterial activity against Enterococcus faecalis after 16 hrs by NCCLS agar dilution method. It is filed as functional. The method, boiled down:
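Agar dilution MIC per NCCLS, 6 E. faecalis strains. Stock was 320 μg/mL in 50% water/DMSO, serially 2-fold diluted in sterile water, then 10-fold into Mueller–Hinton agar to give 16–0.03125 μg/mL final. Inocula came from MH broth cultures grown 8 h at 35 °C, adjusted to 0.5 McFarland and spotted by multipoint inoculator. Plates were read after 16 h at 35 °C.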

Data set [3] concerns Staphylococcus aureus. As to the kind of experiment: Antibacterial activity against Staphylococcus aureus ATCC 29213 after 16 hrs by NCCLS agar dilution method. Type of data set: functional. The following applies: ATCC 29213, 16 h. In short, it runs like this:
as §1

In data set [4] the test system is Staphylococcus epidermidis. In words: Antibacterial activity against linezolid-resistant Staphylococcus epidermidis after 16 hrs by NCCLS agar dilution method. It is filed as functional. The method, boiled down:
as §1

The next data set relates to Enterococcus faecium. In words: Antibacterial activity against linezolid-resistant Enterococcus faecium after 16 hrs by NCCLS agar dilution method. It is filed as functional. In short, it runs like this: as §1
Data set [5] deals with Staphylococcus epidermidis. In words: Antibacterial activity against methicillin-resistant Staphylococcus epidermidis after 16 hrs by NCCLS agar dilution method. Type of data set: functional. The method, boiled down:
as §1

Another data set concerns Streptococcus pneumoniae. As to the kind of experiment: Antibacterial activity against penicillin-resistant Streptococcus pneumoniae after 16 hrs by NCCLS agar dilution method. Type of data set: functional. The method, boiled down:
as §1

For data set [6], the system named is Staphylococcus aureus. In words: Antibacterial activity against methicillin-resistant Staphylococcus aureus after 16 hrs by NCCLS agar dilution method. Type of data set: functional. In short, it runs like this:
as §1

Data set [7] concerns Staphylococcus epidermidis. As to the kind of experiment: Antibacterial activity against methicillin-sensitive Staphylococcus epidermidis after 16 hrs by NCCLS agar dilution method. It is filed as functional. The method, boiled down:
as §1

The test system of data set [8] is Enterococcus faecalis. As to the kind of experiment: Antibacterial activity against linezolid-resistant Enterococcus faecalis after 16 hrs by NCCLS agar dilution method. Type of data set: functional. The method, boiled down: as §1
In data set [9] the test system is Staphylococcus aureus. In words: Antibacterial activity against methicillin-sensitive Staphylococcus aureus after 16 hrs by NCCLS agar dilution method. Type of data set: functional. The method, boiled down: as §1
Data set [10] can be described thus: AUC in Sprague-Dawley rat at 10 mg/kg, iv by LC-MS analysis. Type of data set: ADME, organism-based. Further details: dose 10 mg/kg, route intravenous. The following applies: plasma. In short, it runs like this: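 Rats dosed orally or by intravenous injection. AUC is the area under the plasma concentration–time curve. For the prodrug entries, all PK values were based on the amount of the active parent antibacterial detected, not the administered prodrug.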

Data set [11] can be described thus: Oral bioavailability in Sprague-Dawley rat at 10 mg/kg. The following applies: Sprague-Dawley, in vivo. Type of data set: ADME, organism-based. In short, it runs like this: (§2)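 Rats were dosed orally or by intravenous injection. For prodrugs, all parameters were based on the active parent antibacterial detected in plasma, and each prodrug dose was also given as an equivalent parent dose. Parameters were Cmax, Tmax, elimination T1/2, AUC from the concentration–time curve, clearance and oral bioavailability F.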

Data set [12] in a line: Tmax in Sprague-Dawley rat at 10 mg/kg, po by LC-MS analysis. Type of data set: ADME, organism-based. Further details: dose 10 mg/kg, route oral. The following applies: in vivo. The method, boiled down: as §2
The nature of data set [13]: Elimination half life in Sprague-Dawley rat at 10 mg/kg, iv by LC-MS analysis. Type of data set: ADME, organism-based. More on the design: dose 10 mg/kg, route intravenous. The following applies: in vivo, read-out: beta t1/2 (converted). The method, boiled down:
as §2

Data set [14] is described as follows: Clearance in Sprague-Dawley rat at 10 mg/kg, iv by LC-MS analysis. It is filed as ADME, organism-based. Further details: dose 10 mg/kg, route intravenous. The following applies: in vivo. The method, boiled down: as §2
Data set [15] can be described thus: Elimination half life in Sprague-Dawley rat at 10 mg/kg, po by LC-MS analysis. It is filed as ADME, organism-based. Further details: dose 10 mg/kg, route oral. The following applies: in vivo, read-out: beta t1/2 (converted). The method, boiled down:
as §2

Data set [16] in a line: Cmax in Sprague-Dawley rat at 10 mg/kg, po by LC-MS analysis. The following applies: in vivo. Type of data set: ADME, organism-based. Further details: dose 10 mg/kg, route oral. The method, boiled down:
as §2

The nature of data set [17]: AUC in Sprague-Dawley rat at 10 mg/kg, po by LC-MS analysis. It is filed as ADME, organism-based, Plasma. More on the design: dose 10 mg/kg, route oral. The following applies: Sprague-Dawley, plasma. In short, it runs like this:
as §2

A short description of data set [18]: Aqueous solubility of the compound. The following applies: aqueous (not further specified).
The subject of data set [19] is Staphylococcus aureus. In words: Antibacterial activity against methicillin-sensitive Staphylococcus aureus ATCC 19636 infected in po dosed systemic infection mouse model administered 1 hr post infection measured after 48 hrs. Type of data set: functional. The following applies: ATCC 19636, po. In short, it runs like this: (§3)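 Female ICR mice weighing 20–22 g, six per group, received 0.5 mL of 10⁷–10⁸ CFU/mL S. aureus intraperitoneally as a lethal systemic challenge. Dosing was oral or intravenous 1 h post-infection at 2.5, 5, 10 and 20 mg/kg, with linezolid as comparator.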

Data set [20] relates to Staphylococcus aureus. In words: Antibacterial activity against methicillin-resistant Staphylococcus aureus ATCC 33591 infected in po dosed systemic infection mouse model administered 1 hr post infection measured after 24 hrs. Type of data set: functional. The following applies: ATCC 33591, po. In short, it runs like this:
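Female ICR mice, 23–25 g, made neutropenic with cyclophosphamide ip, 150 mg/kg 4 days and 100 mg/kg 2 days before infection. Infected ip with about 0.5 mL of 10⁶ CFU/mL MRSA. Oral dosing 1 h post-infection at 5, 10, 20 and 40 mg/kg, with linezolid as control. ED₅₀ (dose treating 50% of infections) by Reed–Muench and Hill equation, 24 h after treatment.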

A short description of data set [21]: Mean resident time in Staphylococcus aureus systemic infection mouse model at 2.5 to 20 mg/kg, iv. Type of data set: ADME, organism-based. Further details: dose 2.5-20 mg/kg, route intravenous. The following applies: in vivo.
For data set [22], the system named is Staphylococcus aureus. In words: Antibacterial activity against methicillin-sensitive Staphylococcus aureus ATCC 19636 infected in iv dosed systemic infection mouse model administered 1 hr post infection measured after 48 hrs. Type of data set: functional. The following applies: ATCC 19636, iv. The method, boiled down:
as §3

These results are taken from ChEMBL document CHEMBL2321795, “Solubility-driven optimization of (pyridin-3-yl) benzoxazinyl-oxazolidinones leading to a promising antibacterial agent” (J Med Chem, 2013).

One may read the MIC as the smallest concentration in the dilution series that meets the test's criterion for growth inhibition. A higher MIC goes with a less susceptible organism. As a reminder, the AUC is concentration integrated over time. High values mean high exposure, low ones low exposure. A word on the bioavailability: it is the share of a dose that reaches the circulation, judged against a reference dose that is usually intravenous. A higher bioavailability goes with much systemic uptake. What is called Tmax is the time from dosing to the highest level. By clearance is commonly meant the volume of plasma or blood freed of the substance per unit of time. As a reminder, the Cmax is the peak of the concentration-time curve. As a reminder, the solubility is the dissolved amount per volume that the medium holds. The ED50 is the midpoint of the dose-response relation. A higher ED50 goes with a need for a large dose. Broadly, the MRT is a mean duration of stay, worked out from the concentration-time curve.

Converted amounts (≈) assume the structure as drawn.

As to `O=C1O[C@@H](CO)[C@@H]2COc3cc(-c4ccc(C(O)CO)nc4)ccc3N12` (stereo partly specified), the MIC with Staphylococcus aureus [1] stood at 16 µg/mL (≈ 44.6 µM); in the data set with Enterococcus faecalis [2] it was 1 µg/mL (≈ 2.79 µM); in the data set with Staphylococcus aureus [3], 0.5 µg/mL (≈ 1.4 µM); in [4] it was 8 µg/mL (≈ 22.3 µM); against Enterococcus faecium it was 4 µg/mL (≈ 11.2 µM); in data set [5], 0.5 µg/mL (≈ 1.4 µM). Moreover, the MIC with Streptococcus pneumoniae came out at 0.5 µg/mL (≈ 1.4 µM); with Staphylococcus aureus [6], 0.5 µg/mL (≈ 1.4 µM); in data set [7], 0.5 µg/mL (≈ 1.4 µM); with Enterococcus faecalis [8], 4 µg/mL (≈ 11.2 µM); against Staphylococcus aureus [9], 0.5 µg/mL (≈ 1.4 µM).
As for `CN1C[C@@H](c2ccc(-c3ccc4c(c3)OC[C@H]3[C@H](COP(=O)(O)O)OC(=O)N43)cn2)OC1=O.N=C(N)NCCC[C@H](N)C(=O)O.N=C(N)NCCC[C@H](N)C(=O)O`, the area under the curve (AUC) in [10] came out at 1440 ng·h/mL; in [17], 523 ng·h/mL. In data set [11], the bioavailability amounted to 34.8%. The Tmax in data set [12] amounted to 0.38 h. In addition, the half-life is 9.43 h in [13] and 3.88 h in data set [15]. Further, the clearance in data set [14] is 56.2 mL/min/kg. The same compound showed a Cmax in [16] of 170 ng/mL.
In the case of `CN1C[C@@H](c2ccc(-c3ccc4c(c3)OC[C@H]3[C@H](COP(=O)([O-])[O-])OC(=O)N43)cn2)OC1=O.[Na+].[Na+]`, the solubility in data set [18] worked out at 227 mg/mL. For the same compound, the results for the AUC in [10] and in [17] were 3160 ng·h/mL and 1660 ng·h/mL, respectively. The compound further displayed a bioavailability in [11] of 52.5%. Further, the Tmax in data set [12] was 0.44 h. The ED50 came out at 6.65 mg/kg with Staphylococcus aureus [19], 5 mg/kg with Staphylococcus aureus [20] and 14.2 mg/kg in the data set on Staphylococcus aureus [22]. For the same compound, the half-life in data set [13] was 4.88 h; in data set [15], 4.61 h. Besides, the MRT in data set [21] came out at 1.25 h. Besides, in data set [14], the clearance is 40.3 mL/min/kg. The same compound gave a Cmax in [16] of 524 ng/mL.
`O=C1O[C@@H](CO)[C@@H]2COc3cc(-c4ccc(CO)nc4)ccc3N12`: the MIC against Enterococcus faecalis [2] worked out at 4 µg/mL (≈ 12.2 µM); in [5], 0.5 µg/mL (≈ 1.52 µM); in the data set with Streptococcus pneumoniae it was 2 µg/mL (≈ 6.09 µM); against Staphylococcus aureus [6], 1 µg/mL (≈ 3.05 µM); in data set [7] it was 0.5 µg/mL (≈ 1.52 µM); in the data set on Staphylococcus aureus [9] it was 1 µg/mL (≈ 3.05 µM).
Take `CC(=O)NC[C@H]1CN(c2ccc(N3CCOCC3)c(F)c2)C(=O)O1` [LINEZOLID]: the MIC is above 8 µg/mL against Staphylococcus aureus [1]; 1 µg/mL (≈ 2.96 µM) with Staphylococcus aureus [3]; 8 µg/mL (≈ 23.7 µM) in data set [4]; 16 µg/mL (≈ 47.4 µM) against Enterococcus faecium; 2 µg/mL (≈ 5.93 µM) in [5]; 1 µg/mL (≈ 2.96 µM) against Staphylococcus aureus [6]. Also, the MIC (in data set [7]; against Staphylococcus aureus [9]) was 1 µg/mL (≈ 2.96 µM) each time. Besides, the results for the 50% effective dose (ED50) in the data set on Staphylococcus aureus [19] and in the data set on Staphylococcus aureus [22] were 8.28 mg/kg and 7.07 mg/kg, respectively.
`Cc1cc(N2CCOC2=O)ncc1-c1ccc2c(c1)OC[C@H]1[C@H](CO)OC(=O)N21`: the MIC against Enterococcus faecalis [2] was found to be 4 µg/mL (≈ 10.1 µM); in data set [5], 1 µg/mL (≈ 2.52 µM); with Streptococcus pneumoniae it was 2 µg/mL (≈ 5.03 µM); in the data set on Staphylococcus aureus [6], 0.5 µg/mL (≈ 1.26 µM); in [7] it was 0.5 µg/mL (≈ 1.26 µM); with Staphylococcus aureus [9] it was 0.5 µg/mL (≈ 1.26 µM).
Consider `CC(O)c1ccc(-c2ccc3c(c2)OC[C@H]2[C@H](CO)OC(=O)N32)cn1` (stereo partly specified), for which the MIC against Enterococcus faecalis [2] was found to be 2 µg/mL (≈ 5.84 µM); in data set [5], 1 µg/mL (≈ 2.92 µM); with Streptococcus pneumoniae, 2 µg/mL (≈ 5.84 µM); against Staphylococcus aureus [6], 1 µg/mL (≈ 2.92 µM); in data set [7], 1 µg/mL (≈ 2.92 µM); in the data set with Staphylococcus aureus [9], 1 µg/mL (≈ 2.92 µM).
Regarding `NC1(c2ccc(-c3ccc4c(c3)OC[C@H]3[C@H](CO)OC(=O)N43)cn2)CC1`, the MIC in the data set on Enterococcus faecalis [2] is 2 µg/mL (≈ 5.66 µM); in [5], 1 µg/mL (≈ 2.83 µM); with Streptococcus pneumoniae, 1 µg/mL (≈ 2.83 µM); in the data set on Staphylococcus aureus [6], 1 µg/mL (≈ 2.83 µM); in data set [7] it was 1 µg/mL (≈ 2.83 µM); in the data set on Staphylococcus aureus [9], 2 µg/mL (≈ 5.66 µM).
